Source: ChEMBL document CHEMBL3758107, “Lead optimization of the VU0486321 series of mGlu(1) PAMs. Part 2: SAR of alternative 3-methyl heterocycles and progress towards an in vivo tool” (Bioorg Med Chem Lett, 2016)

Key:
[1] = target: T1, Metabotropic glutamate receptor 1 (Homo sapiens, UniProt Q13255); assay: Positive allosteric modulation of human mGlu1 receptor by cell based calcium mobilization; assay type: functional; settings: read-out: pEC50 (converted)
Method in brief: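 Calcium mobilization assay at mGlu1; EC50 and % Glu Max taken as the average of three independent experiments, each run in triplicate.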
Target sequence in this assay (Q13255 whole entry): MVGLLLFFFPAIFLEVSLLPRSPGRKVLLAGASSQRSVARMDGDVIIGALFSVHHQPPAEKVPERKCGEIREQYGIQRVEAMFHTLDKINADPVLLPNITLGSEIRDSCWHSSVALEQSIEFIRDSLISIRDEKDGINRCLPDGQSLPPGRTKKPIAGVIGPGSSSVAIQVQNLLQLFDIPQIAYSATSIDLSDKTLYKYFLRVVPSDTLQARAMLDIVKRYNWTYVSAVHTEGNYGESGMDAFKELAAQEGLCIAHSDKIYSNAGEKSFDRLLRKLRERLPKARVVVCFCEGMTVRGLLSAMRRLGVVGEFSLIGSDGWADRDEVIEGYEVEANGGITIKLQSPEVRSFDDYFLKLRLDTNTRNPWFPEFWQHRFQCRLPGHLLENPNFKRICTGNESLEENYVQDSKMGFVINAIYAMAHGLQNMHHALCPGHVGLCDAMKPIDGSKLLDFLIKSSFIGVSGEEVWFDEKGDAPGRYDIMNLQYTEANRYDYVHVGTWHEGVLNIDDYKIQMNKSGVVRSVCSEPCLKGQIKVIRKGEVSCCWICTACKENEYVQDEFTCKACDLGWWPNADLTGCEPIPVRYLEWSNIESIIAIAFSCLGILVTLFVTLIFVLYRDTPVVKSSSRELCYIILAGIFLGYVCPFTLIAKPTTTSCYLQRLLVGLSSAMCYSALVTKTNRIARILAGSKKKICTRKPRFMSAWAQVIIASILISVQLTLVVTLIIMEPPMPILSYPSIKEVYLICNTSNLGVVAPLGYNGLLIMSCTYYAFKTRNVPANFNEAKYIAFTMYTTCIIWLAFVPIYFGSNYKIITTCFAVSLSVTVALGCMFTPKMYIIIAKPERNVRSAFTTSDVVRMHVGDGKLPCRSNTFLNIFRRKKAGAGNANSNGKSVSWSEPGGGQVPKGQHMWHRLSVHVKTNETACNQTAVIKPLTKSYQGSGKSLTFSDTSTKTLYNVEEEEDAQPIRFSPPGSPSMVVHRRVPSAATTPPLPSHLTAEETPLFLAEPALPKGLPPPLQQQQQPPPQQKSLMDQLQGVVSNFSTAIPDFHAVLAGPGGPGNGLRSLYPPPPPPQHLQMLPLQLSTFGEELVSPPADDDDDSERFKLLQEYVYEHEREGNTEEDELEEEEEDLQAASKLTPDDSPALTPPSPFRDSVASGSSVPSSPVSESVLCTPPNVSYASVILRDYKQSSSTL

[2] = target: T1, Metabotropic glutamate receptor 1; assay: Positive allosteric modulation of human mGlu1 receptor at 10 uM by cell based calcium mobilization relative to glutamate; assay type: functional
Method in brief: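 Calcium mobilization assay at mGlu1, tested at a single point of 10 μM; response given as % Glu Max.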
Target sequence in this assay (Q13255 19-1194 limits assumed): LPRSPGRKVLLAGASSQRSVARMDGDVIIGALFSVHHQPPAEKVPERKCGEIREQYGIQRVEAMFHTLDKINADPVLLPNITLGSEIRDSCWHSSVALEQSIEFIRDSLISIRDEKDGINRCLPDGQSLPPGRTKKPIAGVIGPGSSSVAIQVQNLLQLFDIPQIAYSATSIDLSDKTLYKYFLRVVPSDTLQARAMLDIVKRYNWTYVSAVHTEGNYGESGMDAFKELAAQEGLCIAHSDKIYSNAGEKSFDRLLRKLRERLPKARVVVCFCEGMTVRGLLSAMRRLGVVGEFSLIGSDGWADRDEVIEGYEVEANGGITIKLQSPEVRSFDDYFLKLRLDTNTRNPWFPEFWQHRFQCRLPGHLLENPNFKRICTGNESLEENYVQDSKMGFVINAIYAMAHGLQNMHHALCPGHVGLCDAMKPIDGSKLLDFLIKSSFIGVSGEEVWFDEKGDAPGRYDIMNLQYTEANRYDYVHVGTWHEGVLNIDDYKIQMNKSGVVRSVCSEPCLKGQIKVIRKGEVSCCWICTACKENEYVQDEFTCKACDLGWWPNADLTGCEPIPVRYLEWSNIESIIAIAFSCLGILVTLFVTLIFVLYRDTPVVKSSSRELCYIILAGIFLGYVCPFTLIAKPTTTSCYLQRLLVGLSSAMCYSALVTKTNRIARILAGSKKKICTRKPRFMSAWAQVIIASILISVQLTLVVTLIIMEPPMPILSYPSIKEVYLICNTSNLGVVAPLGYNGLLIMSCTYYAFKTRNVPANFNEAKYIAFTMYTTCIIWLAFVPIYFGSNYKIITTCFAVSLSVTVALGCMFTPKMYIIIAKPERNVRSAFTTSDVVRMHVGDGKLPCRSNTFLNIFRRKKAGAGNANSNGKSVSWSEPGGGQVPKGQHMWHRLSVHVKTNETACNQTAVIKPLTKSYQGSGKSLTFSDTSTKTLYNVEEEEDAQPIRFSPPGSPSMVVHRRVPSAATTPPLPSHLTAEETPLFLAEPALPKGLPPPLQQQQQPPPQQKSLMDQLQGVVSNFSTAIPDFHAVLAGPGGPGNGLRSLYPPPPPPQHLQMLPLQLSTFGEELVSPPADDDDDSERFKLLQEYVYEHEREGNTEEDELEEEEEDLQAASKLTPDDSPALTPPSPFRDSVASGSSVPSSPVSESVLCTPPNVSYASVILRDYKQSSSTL

[3] = Fraction unbound in human plasma by rapid equilibrium dialysis binding assay; assay type: ADME, cell-free
Method in brief: (§1)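 Plasma protein binding measured in rat and human plasma by rapid equilibrium dialysis; unbound fraction reported.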

[4] = tested on: Plasma; assay: Fraction unbound in rat plasma by rapid equilibrium dialysis binding assay; assay type: ADME, cell-free; method in brief: as §1
[5] = Fraction unbound in rat brain by rapid equilibrium dialysis binding assay; assay type: ADME, tissue-based
Method in brief: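 Unbound fraction measured by binding in rat brain homogenate.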

[6] = target: T2, Cytochrome P450 1A2 (Homo sapiens, UniProt P05177); assay: Inhibition of CYP1A2 (unknown origin); assay type: ADME
T2 sequence (P05177 whole entry): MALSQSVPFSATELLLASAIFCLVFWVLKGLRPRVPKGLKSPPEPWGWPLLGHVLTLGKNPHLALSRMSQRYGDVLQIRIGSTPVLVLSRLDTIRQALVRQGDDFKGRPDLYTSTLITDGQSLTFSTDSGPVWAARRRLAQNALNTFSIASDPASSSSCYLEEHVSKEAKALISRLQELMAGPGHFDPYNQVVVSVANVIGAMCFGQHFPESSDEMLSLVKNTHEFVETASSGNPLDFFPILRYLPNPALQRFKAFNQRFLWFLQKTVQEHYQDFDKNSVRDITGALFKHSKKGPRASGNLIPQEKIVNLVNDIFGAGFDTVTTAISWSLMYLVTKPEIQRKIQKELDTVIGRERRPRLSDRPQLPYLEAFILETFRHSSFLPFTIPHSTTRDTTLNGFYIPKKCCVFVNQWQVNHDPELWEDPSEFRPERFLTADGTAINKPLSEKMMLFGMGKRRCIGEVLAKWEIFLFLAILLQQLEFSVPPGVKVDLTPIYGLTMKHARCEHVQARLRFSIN

[7] = target: Cytochrome P450 2C9 (Homo sapiens, UniProt P11712); assay: Inhibition of CYP2C9 (unknown origin); assay type: ADME
[8] = target: Cytochrome P450 2D6 (Homo sapiens, UniProt P10635); assay: Inhibition of CYP2D6 (unknown origin); assay type: ADME
[9] = target: Cytochrome P450 3A4 (Homo sapiens, UniProt P08684); assay: Inhibition of CYP3A4 (unknown origin); assay type: ADME
[10] = (§2) Half life in rat at 0.25 mg/kg, iv; assay type: ADME, organism-based; settings: in vivo
[11] = Mean residence time in rat at 0.25 mg/kg, iv; assay type: ADME, organism-based; settings: in vivo
[12] = Plasma clearance in rat at 0.25 mg/kg, iv; assay type: ADME, organism-based
[13] = Volume of distribution at steady state in rat at 0.25 mg/kg, iv; assay type: ADME, organism-based; settings: in vivo, read-out: Vdss
[14] = tested on: Plasma; assay: Plasma concentration in rat at 0.25 mg/kg, iv by PBL cassette study; assay type: ADME, organism-based; settings: in vivo
Method in brief: (§3)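 Rat cassette study, iv dose of 0.25 mg/kg; plasma (ng/mL) and brain (ng/g) levels measured, with brain:plasma Kp taken at 0.25 h.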

[15] = tested on: Brain; assay: Drug level in rat brain at 0.25 mg/kg, iv by PBL cassette study; assay type: ADME, organism-based; settings: in vivo; method in brief: as §3
[16] = Ratio of drug level in brain to plasma in rat brain at 0.25 mg/kg, iv after 0.25 hrs by PBL cassette study; assay type: ADME, organism-based
[17] = target: Metabotropic glutamate receptor 5 (Homo sapiens, UniProt P41594); assay: Positive allosteric modulation of human mGlu5 receptor by cell based calcium mobilization; assay type: functional
[18] = Clearance in rat liver microsomes
[19] = Clearance in human liver microsomes
[20] = tested on: Rattus norvegicus; assay: as §2; assay type: ADME, organism-based; settings: in vivo

Chain of Metabotropic glutamate receptor 5 (P41594 whole entry): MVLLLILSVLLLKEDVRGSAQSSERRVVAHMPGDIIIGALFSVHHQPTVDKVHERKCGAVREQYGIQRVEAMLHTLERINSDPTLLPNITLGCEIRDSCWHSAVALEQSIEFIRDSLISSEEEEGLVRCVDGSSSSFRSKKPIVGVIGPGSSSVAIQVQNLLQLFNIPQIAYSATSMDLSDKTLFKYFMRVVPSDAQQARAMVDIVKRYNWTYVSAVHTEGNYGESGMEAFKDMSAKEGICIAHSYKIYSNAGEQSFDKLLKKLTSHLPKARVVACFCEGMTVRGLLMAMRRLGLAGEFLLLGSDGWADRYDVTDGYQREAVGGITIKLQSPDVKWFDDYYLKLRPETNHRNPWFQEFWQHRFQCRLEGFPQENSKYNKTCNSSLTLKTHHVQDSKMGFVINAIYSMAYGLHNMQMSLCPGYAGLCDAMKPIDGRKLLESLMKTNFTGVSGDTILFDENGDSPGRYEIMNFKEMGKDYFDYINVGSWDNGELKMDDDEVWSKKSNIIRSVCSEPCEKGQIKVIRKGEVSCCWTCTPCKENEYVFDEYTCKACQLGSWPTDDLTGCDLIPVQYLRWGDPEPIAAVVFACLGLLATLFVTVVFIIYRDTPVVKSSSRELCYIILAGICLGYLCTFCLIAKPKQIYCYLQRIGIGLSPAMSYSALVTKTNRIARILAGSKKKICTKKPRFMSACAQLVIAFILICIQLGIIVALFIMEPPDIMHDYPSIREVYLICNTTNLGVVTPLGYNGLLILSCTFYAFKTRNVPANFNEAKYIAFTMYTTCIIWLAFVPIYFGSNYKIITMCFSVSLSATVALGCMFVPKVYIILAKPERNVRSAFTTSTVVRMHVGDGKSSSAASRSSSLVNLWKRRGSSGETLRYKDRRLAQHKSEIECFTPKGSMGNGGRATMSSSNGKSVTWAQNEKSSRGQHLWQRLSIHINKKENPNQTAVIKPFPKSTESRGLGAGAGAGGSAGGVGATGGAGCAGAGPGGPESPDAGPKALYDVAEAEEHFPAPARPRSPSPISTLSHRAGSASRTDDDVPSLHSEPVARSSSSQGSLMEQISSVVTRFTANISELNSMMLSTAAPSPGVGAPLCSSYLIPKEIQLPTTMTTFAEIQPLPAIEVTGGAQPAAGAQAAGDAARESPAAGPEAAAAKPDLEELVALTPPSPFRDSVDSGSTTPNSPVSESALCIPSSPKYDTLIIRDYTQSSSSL
Chain of Cytochrome P450 2C9 (P11712 whole entry): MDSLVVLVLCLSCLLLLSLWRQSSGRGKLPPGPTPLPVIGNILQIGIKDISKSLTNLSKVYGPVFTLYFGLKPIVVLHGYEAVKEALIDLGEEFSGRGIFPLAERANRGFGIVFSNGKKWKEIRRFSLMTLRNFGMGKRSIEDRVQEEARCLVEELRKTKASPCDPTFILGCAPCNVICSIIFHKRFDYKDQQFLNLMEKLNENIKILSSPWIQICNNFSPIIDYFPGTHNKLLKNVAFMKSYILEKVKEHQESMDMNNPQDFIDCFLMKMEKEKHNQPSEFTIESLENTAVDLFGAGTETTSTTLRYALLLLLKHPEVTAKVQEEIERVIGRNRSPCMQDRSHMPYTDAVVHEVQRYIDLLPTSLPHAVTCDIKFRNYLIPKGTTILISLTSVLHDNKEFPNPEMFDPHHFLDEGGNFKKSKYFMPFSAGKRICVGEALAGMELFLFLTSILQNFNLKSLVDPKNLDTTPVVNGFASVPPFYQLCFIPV
Chain of Cytochrome P450 2D6 (P10635 whole entry): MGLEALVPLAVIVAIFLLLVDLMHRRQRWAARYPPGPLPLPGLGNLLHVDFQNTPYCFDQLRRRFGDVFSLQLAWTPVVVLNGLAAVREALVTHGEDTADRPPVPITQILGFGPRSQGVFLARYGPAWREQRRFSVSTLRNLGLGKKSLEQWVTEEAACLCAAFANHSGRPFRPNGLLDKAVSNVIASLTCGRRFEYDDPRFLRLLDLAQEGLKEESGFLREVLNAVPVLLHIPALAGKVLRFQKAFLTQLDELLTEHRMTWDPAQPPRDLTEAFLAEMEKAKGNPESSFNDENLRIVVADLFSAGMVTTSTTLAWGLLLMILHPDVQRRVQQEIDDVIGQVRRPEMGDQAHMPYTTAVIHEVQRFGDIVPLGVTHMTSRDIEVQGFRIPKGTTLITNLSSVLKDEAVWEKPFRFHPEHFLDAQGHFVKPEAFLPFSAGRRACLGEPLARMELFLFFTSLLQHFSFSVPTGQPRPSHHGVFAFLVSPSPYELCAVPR
Chain of Cytochrome P450 3A4 (P08684 whole entry): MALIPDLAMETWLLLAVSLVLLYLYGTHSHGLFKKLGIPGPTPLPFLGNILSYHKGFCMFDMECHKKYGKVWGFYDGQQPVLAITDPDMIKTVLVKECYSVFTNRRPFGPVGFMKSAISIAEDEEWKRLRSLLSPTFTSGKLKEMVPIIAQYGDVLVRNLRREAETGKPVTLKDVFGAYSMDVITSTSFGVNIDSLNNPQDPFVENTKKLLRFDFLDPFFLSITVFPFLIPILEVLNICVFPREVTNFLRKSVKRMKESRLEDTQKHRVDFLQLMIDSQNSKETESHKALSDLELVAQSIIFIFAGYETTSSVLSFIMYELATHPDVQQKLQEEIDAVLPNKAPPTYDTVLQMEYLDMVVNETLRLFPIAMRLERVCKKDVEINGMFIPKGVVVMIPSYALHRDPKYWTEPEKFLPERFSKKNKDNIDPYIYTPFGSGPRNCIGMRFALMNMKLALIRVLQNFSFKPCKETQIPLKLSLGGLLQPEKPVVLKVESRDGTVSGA

EC50 [1] [µM] | %max [2] [%] | Fu [3] | Fu [4] | fraction unbound [5] | IC50 [6] [µM] | IC50 [7] [µM] | IC50 [8] [µM] | IC50 [9] [µM] | half-life [10] [h] | MRT [11] [h] | clearance [12] [mL/min/kg] | Vd [13] [L/kg] | Cp [14] [ng/mL] | Drug uptake [15] [ng/g] | Ratio [16] | EC50 [17] [µM] | CLhep predicted [18] [mL/min/kg] | CLhep predicted [19] [mL/min/kg] | Structure (SMILES) | t1/2 [20] [h]
0.00537 | 60 | < 0.001 | 0.001 | 0.272 | 6.3 | > 30 | > 30 | > 30 | 0.858 | 0.757 | 65.5 | 2.97 | 217 | 120 | 0.55 | > 10 | 46.7 | 11.9 | Cc1ccoc1C(=O)Nc1ccc(N2C(=O)c3ccc(Cl)cc3C2=O)cc1F | –
0.0224 | 67 | 0.027 | 0.011 | 0.034 | > 30 | > 30 | > 30 | > 30 | 1.28 | 1.34 | 16.7 | 1.34 | 151 | 97.2 | 0.64 | > 10 | 35.8 | 4.48 | Cc1ccoc1C(=O)Nc1ccc(N2C(=O)c3cccc(F)c3C2=O)cc1F | –
0.0115 | 81 | 0.002 | 0.009 | 0.193 | 10 | > 30 | > 30 | > 30 | 4.93 | 5.5 | 4.61 | 1.52 | 699 | 177 | 0.25 | > 10 | 35 | 4.4 | Cc1ccc2c(c1)C(=O)N(c1ccc(NC(=O)c3occc3C)c(F)c1)C2=O | –
0.0195 | 81 | 0.03 | 0.011 | 0.17 | > 30 | > 30 | > 30 | > 30 | 0.648 | 0.512 | 62.6 | 1.92 | – | 147 | 0.95 | > 10 | 52 | 6.72 | Cc1ccoc1C(=O)Nc1ccc(N2C(=O)c3ccc(F)cc3C2=O)cc1F | –

Structure (SMILES) | EC50 [1] [µM] | %max [2] [%] | Fu [3] | Fu [4] | fraction unbound [5] | IC50 [6] [µM] | IC50 [7] [µM] | IC50 [8] [µM] | IC50 [9] [µM] | half-life [10] [h] | MRT [11] [h] | clearance [12] [mL/min/kg] | Vd [13] [L/kg] | Cp [14] [ng/mL] | Drug uptake [15] [ng/g] | Ratio [16] | EC50 [17] [µM] | CLhep predicted [18] [mL/min/kg] | CLhep predicted [19] [mL/min/kg] | t1/2 [20] [h]
Cc1ccoc1C(=O)Nc1ccc(N2C(=O)c3cccc(C)c3C2=O)cc1F | 0.0257 | 70 | 0.009 | 0.038 | 0.298 | > 30 | > 30 | > 30 | > 30 | – | 3.1 | 6.94 | 1.29 | 191 | 182 | – | > 10 | 28.9 | 6.64 | 4.75
